# In ChEMBL document CHEMBL1955779, “Favourable involvement of α2A-adrenoreceptor antagonism in the I₂-imidazoline binding sites-mediated morphine analgesia enhancement” (Bioorg Med Chem, 2012):
# Activity calls are given as the source filed them. The calls are words filed in the database; no cut-off is given here.
# How the values were obtained:
# [1] = Displacement of [3H]2-BFI from Sprague-Dawley rat I2 imidazoline binding site by liquid scintillation counting
# [2] = biological target: T1, Alpha-2B adrenergic receptor (Homo sapiens) (UniProt P18089); test: Antagonist activity at human alpha2B adrenergic receptor expressed in CHO cells assessed as inhibition of clonidine-induced extracellular acidification after 30 mins by cytosensor microphysiometry; format: functional, cell-based
# T1 sequence (whole entry): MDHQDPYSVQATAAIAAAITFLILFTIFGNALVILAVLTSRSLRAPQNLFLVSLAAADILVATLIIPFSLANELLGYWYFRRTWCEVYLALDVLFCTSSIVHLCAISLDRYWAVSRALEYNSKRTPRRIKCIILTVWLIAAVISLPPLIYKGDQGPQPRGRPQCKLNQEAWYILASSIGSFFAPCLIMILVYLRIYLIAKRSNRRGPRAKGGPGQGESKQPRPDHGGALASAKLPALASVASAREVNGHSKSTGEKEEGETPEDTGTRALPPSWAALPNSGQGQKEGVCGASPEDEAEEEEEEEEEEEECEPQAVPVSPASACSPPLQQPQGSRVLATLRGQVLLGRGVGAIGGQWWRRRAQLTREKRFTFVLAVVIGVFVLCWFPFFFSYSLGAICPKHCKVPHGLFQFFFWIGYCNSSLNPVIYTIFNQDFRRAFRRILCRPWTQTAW
# Outline: (§1)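 pKb from cytosensor microphysiometry on CHO cells each expressing one human α2 subtype (α2A, α2B or α2C). Antagonist shift of the clonidine agonist concentration-effect curve was measured. Means ± SEM of three to six separate experiments.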
# [3] = biological target: T2, Alpha-2A adrenergic receptor (Homo sapiens) (UniProt P08913); test: Antagonist activity at human alpha2A adrenergic receptor expressed in CHO cells assessed as inhibition of clonidine-induced extracellular acidification after 30 mins by cytosensor microphysiometry; format: functional, cell-based; outline: as §1
# T2 sequence (whole entry): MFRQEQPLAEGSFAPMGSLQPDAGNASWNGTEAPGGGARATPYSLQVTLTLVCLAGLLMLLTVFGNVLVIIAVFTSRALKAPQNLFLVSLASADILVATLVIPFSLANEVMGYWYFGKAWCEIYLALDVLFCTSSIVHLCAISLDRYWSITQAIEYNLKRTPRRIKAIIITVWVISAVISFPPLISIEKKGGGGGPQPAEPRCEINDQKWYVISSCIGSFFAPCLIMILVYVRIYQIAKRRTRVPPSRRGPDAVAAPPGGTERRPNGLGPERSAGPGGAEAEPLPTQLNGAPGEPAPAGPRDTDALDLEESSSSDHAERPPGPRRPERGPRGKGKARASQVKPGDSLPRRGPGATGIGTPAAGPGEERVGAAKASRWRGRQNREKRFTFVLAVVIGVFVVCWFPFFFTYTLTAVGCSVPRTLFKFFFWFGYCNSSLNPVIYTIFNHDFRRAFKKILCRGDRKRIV
# [4] = biological target: T3, Alpha-2B adrenergic receptor (Homo sapiens, UniProt P18089); test: Displacement of [3H]RX821002 from human alpha2B adrenergic receptor expressed in CHO cells after 30 mins by scintillation counting; format: cell-based
# T3 sequence (P18089 whole entry): T1 sequence (whole entry)
# [5] = biological target: T4, Alpha-2C adrenergic receptor (Homo sapiens) (UniProt P18825); test: Antagonist activity at human Alpha-2C adrenergic receptor expressed in CHO cells assessed as inhibition of clonidine-induced extracellular acidification after 30 mins by cytosensor microphysiometry; format: functional, cell-based; outline: as §1
# T4 sequence (whole entry): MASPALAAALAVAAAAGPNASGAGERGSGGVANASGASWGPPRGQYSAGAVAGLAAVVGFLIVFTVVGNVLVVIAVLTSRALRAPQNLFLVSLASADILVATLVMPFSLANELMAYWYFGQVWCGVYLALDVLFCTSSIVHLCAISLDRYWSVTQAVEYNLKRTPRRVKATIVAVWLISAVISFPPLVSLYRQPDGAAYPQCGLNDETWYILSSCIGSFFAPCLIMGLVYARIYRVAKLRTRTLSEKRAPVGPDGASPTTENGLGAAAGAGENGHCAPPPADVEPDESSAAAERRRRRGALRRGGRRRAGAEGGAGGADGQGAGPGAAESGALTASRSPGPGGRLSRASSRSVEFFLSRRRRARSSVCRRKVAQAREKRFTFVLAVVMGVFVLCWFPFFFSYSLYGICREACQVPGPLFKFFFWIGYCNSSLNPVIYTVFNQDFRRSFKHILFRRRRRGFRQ
# [6] = biological target: T5, Alpha-2C adrenergic receptor (Homo sapiens, UniProt P18825); test: Displacement of [3H]RX821002 from human Alpha-2C adrenergic receptor expressed in CHO cells after 30 mins by scintillation counting; format: cell-based
# T5 sequence (P18825 whole entry): T4 sequence (whole entry)
# [7] = biological target: T6, Alpha-2A adrenergic receptor (Homo sapiens, UniProt P08913); test: Displacement of [3H]RX821002 from human alpha2A adrenergic receptor expressed in CHO cells after 30 mins by scintillation counting; format: cell-based
# T6 sequence (P08913 whole entry): T2 sequence (whole entry)
# Mus musculus [8] = test: Analgesic activity in CD1 mouse assessed as latency in radiant heat-induced tail flick at 5 mg/kg, sc after 30 mins; format: functional, organism-based; parameters: dose 5 mg/kg
# Outline: (§2)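 Male CD-1 mice, 25–35 g. Radiant heat tail-flick: I.R. source aimed at lower third of tail; basal latency (2-3 s) is the mean of two trials 30 min apart. Test agent 1 or 2 mg/kg ip, or distilled water vehicle, given 15 min before morphine 5.0 mg/kg sc or saline. Readings at 30, 60, 90, 120 and 240 min after morphine, as %MPE; 8–10 mice, means ± SEM.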
# Mus musculus [9] = test: Potentiation of morphine-induced analgesic activity in CD1 mouse assessed as latency in radiant heat-induced tail flick at 1.250 mg/kg, ip administered 15 mins prior to morphine measured up to 120 mins; format: functional, organism-based; parameters: dose 1.25 mg/kg
# Outline: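 Male CD-1 mice (25–35 g) were given ip pretreatment in distilled-water vehicle 15 min before morphine 5.0 mg/kg sc or saline. Radiant-heat IR tail-flick was applied to the lower third of the tail. Basal latency (2–3 s) was the mean of two trials 30 min apart. Readings at 30, 60, 90, 120 and 240 min post-morphine were expressed as %MPE. Means ± SEM, 8–10 mice.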
# Mus musculus [10] = test: Antinociceptive activity in CD1 mouse assessed as latency in radiant heat-induced tail flick at 1 mg/kg, ip from 30 to 240 mins; format: functional, organism-based; parameters: dose 1 mg/kg; outline: as §2
# [11] = biological target: T7, 5-hydroxytryptamine receptor 1A (Homo sapiens, UniProt P08908); test: Binding affinity to 5HT1A receptor
# T7 sequence (P08908 whole entry): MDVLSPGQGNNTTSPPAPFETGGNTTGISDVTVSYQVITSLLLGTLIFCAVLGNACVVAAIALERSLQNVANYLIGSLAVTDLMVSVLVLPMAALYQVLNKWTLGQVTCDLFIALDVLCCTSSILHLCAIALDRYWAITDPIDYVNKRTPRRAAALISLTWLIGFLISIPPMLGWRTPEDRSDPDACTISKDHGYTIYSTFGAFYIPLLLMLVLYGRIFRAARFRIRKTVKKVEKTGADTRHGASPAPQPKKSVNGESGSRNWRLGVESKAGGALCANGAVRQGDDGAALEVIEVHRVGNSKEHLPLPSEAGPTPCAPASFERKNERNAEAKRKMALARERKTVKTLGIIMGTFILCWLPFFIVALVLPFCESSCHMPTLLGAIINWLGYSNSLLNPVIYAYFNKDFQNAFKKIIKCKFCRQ
# Mus musculus [12] = test: Potentiation of morphine-induced analgesic activity in CD1 mouse assessed as latency in radiant heat-induced tail flick at 2 mg/kg, ip administered 15 mins prior to morphine measured up to 120 mins; format: functional, organism-based; parameters: dose 2 mg/kg; outline: as §2
# [13] = biological target: T8, Alpha-1A adrenergic receptor (Homo sapiens, UniProt P35348); test: Binding affinity to alpha1A adrenergic receptor
# T8 sequence (P35348 whole entry): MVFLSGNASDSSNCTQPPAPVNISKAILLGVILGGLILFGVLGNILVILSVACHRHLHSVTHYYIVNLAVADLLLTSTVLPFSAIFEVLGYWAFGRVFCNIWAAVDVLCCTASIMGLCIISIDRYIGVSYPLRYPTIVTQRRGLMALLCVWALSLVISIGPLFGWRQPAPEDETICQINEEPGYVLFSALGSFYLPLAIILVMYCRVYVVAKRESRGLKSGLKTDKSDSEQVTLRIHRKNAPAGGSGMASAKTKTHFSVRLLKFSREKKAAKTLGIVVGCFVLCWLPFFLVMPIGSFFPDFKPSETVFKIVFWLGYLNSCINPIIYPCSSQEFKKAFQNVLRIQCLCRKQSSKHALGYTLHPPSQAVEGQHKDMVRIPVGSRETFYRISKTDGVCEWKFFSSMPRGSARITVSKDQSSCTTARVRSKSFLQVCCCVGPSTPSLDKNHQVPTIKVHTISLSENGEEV
# Mus musculus [14] = test: Antinociceptive activity in CD1 mouse assessed as latency in radiant heat-induced tail flick at 2 mg/kg, ip from 30 to 240 mins; format: functional, organism-based; parameters: dose 2 mg/kg; outline: as §2
# Mus musculus [15] = test: Potentiation of morphine-induced analgesic activity in ip dosed CD1 mouse assessed as latency in radiant heat-induced tail flick administered 15 mins prior to morphine in the presence of 2 mg/kg, ip of idazoxan; format: functional; conditions: route intraperitoneal
# Outline: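 CD-1 mice, radiant heat tail-flick. […] Test agent given 15 min before morphine 5.0 mg/kg sc. Latency read after morphine.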
# Mus musculus [16] = test: Potentiation of morphine-induced analgesic activity in CD1 mouse assessed as latency in radiant heat-induced tail flick at 1 mg/kg, ip administered 15 mins prior to morphine measured up to 120 mins; format: functional, organism-based; parameters: dose 1 mg/kg; outline: as §2
# [17] = Binding affinity to I2 imidazoline binding site
# [18] = Selectivity ratio of I2 imidazoline binding site to alpha2 adrenergic receptor
Compound,pKb [2],pKb [3],Ki [4],pKb [5],Ki [6],Ki [7],further results
c1ccc([C@H]2CO[C@H](C3=NCCN3)CO2)cc1,< 5,< 5,> 10 µM,< 5,> 10 µM,7.94 µM,pKi [1]: 5.48
c1ccc([C@@H]2CO[C@@H](C3=NCCN3)CO2)cc1,< 5,6.4,> 10 µM,< 5,> 10 µM,0.398 µM,pKi [1]: 6.52
c1ccc(C2(c3ccccc3)COC(C3=NCCN3)CO2)cc1 (configuration not stated),< 5,< 5,2.82 µM,< 5,7.41 µM,> 10 µM,–
c1ccc(C2(c3ccccc3)COCC(C3=NCCN3)O2)cc1 (configuration not stated),< 5,5.37,4.47 µM,< 5,6.17 µM,3.8 µM,–
CN1CC[C@]23c4c5ccc(O)c4O[C@H]2[C@@H](O)C=C[C@H]3[C@H]1C5,–,–,–,–,–,–,Activity (Mus musculus [8]): Active
COC(=O)[C@@H]1[C@H]2C[C@H]3c4[nH]c5ccccc5c4CCN3C[C@@H]2CC[C@@H]1O,–,–,–,–,–,–,Activity (Mus musculus [9]): inactive
c1ccc(C2COC(C3=NCCN3)CO2)cc1 (racemic),< 5,6.4,> 10 µM,< 5,> 10 µM,0.501 µM,Activity (Mus musculus [10]): inactive; pKi [1]: 6.35; Ki [11]: > 10 µM; Activity (Mus musculus [12]): Active; Ki [13]: > 10 µM; Activity (Mus musculus [14]): inactive; Activity (Mus musculus [15]): -24%; Activity (Mus musculus [16]): Active
c1ccc([C@@H]2CO[C@H](C3=NCCN3)CO2)cc1 (relative stereo),5.5,< 5,> 10 µM,< 5,> 10 µM,> 10 µM,–
c1ccc([C@H]2COC[C@@H](C3=NCCN3)O2)cc1 (relative stereo),5.18,< 5,> 10 µM,< 5,> 10 µM,5.37 µM,–
c1ccc([C@@H]2COC[C@@H](C3=NCCN3)O2)cc1 (relative stereo),< 5,< 5,> 10 µM,< 5,> 10 µM,6.31 µM,–
c1ccc2c(c1)OCC(C1=NCCN1)O2 (configuration not stated) [IDAZOXAN],7.16,7.73,–,7.92,–,–,pKi [17]: 8.37; Activity (Mus musculus [12]): inactive
c1ccc(CCC2=NCCN2)cc1 [PHENYZOLINE],–,–,–,–,–,–,Selectivity ratio [18]: 794; pKi [17]: 8.6
